What was measured:
[1] = target: cAMP phosphodiesterase (Bos taurus); assay: Inhibitory activity against phosphodiesterase was determined in vitro using bovine aorta, at 1 uM cAMP for cAMP-PDE.
[2] = target: T1, cGMP-specific 3',5'-cyclic phosphodiesterase (Bos taurus, UniProt Q28156); assay: Inhibition of cGMP-PDE phosphodiesterase from bovine aorta using 1 uM cGMP (insignificant)
[3] = target: T2, Phosphodiesterase 1 (Bos taurus, UniProt Q01061+P14100); assay: Inhibition of phosphodiesterase from bovine aorta with 1 uM cGMP calcium (10 uM) and calmodulin (15 nM) (insignificant); type: protein assay
How it was run: (§1)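 Calmodulin-dependent PDE peak taken from DEAE-trisacryl gradient fractions of a 105000g vascular smooth muscle supernatant. Assayed with 1 μM cGMP substrate, CaCl2 and excess bovine brain calmodulin, keeping hydrolysis ≤15%. Drugs in DMSO or DMF, final solvent ≤1%. IC50 from linear regression of % activity vs log concentration, using at least six points. Mean ± SEM of three separate enzyme preparations.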

[4] = target: T1, cGMP-specific 3',5'-cyclic phosphodiesterase; assay: Inhibitory activity against phosphodiesterase was determined in vitro using bovine aorta, at 1 uM cGMP for cGMP-PDE.
[5] = target: T2, Phosphodiesterase 1; assay: Inhibitory activity against phosphodiesterase was determined in vitro using bovine aorta, at 1 uM cGMP in the presence of calcium (10 uM) and calmodulin (15 nM); type: protein assay
How it was run: as §1

[6] = target: cAMP phosphodiesterase (Bos taurus); assay: Inhibitory activity against phosphodiesterase was determined in vitro using bovine aorta, at 1 uM cAMP for cAMP-PDE.; remark: listed apart in the source
[7] = target: T1, cGMP-specific 3',5'-cyclic phosphodiesterase; assay: Inhibitory activity against phosphodiesterase was determined in vitro using bovine aorta, at 1 uM cGMP for cGMP-PDE;Compound is insignificant.
[8] = target: T2, Phosphodiesterase 1; assay: Inhibitory activity against […] phosphodiesterase was determined in vitro using bovine aorta, at 1 uM cGMP in the presence of calcium (10 uM) and calmodulin (15 nM); Compound is insignificant.; type: protein assay
[9] = target: cAMP phosphodiesterase (Bos taurus); assay: Inhibition of cAMP-PDE phosphodiesterase from bovine aorta using 1 uM cAMP (insignificant)
[10] = target: T1, cGMP-specific 3',5'-cyclic phosphodiesterase; assay: Inhibition of cGMP-PDE phosphodiesterase from bovine aorta using 1 uM cGMP
How it was run: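 Enzyme from the 105000g supernatant, separated on DEAE-trisacryl with a 0–0.4 NaCl gradient; the cGMP-PDE peak was dialysed and stored at −80 °C. Assayed without calcium, with EGTA, at 1 μM cGMP, keeping hydrolysis ≤15%. Drugs were in DMSO or DMF, ≤1% final.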

[11] = Inhibition of phosphodiesterase from bovine aorta with 1 uM cGMP calcium (10 uM) and calmodulin (15 nM); set-up: species or system Bos taurus
How it was run: as §1

Structure (SMILES) | IC50 [4] [µM] | IC50 [5] | IC50 [6] | IC50 [8] [M] | also measured
COc1cc2c(cc1OC)[C@@H]1CNC(=O)[C@H]1CC2 |  |  |  |  | IC50 [1]: 138 µM; IC50 [2]: > 1000 µM; IC50 [3]: > 0.001 M
COc1ccc(C2CNC(=O)C2)cc1O (centres undefined) | > 1000 | > 0.001 M | > 0.001 M |  | 
COc1ccc(C2CNC(=O)C2)cc1OCc1ccccc1 (centres undefined) | 174 | > 0.001 M | 96 µM |  | 
COc1ccc(C2CC(=O)N(C(=O)c3ccccc3)C2)cc1OC (centres undefined) |  |  |  |  | IC50 [1]: 58 µM; IC50 [2]: > 1000 µM; IC50 [3]: > 0.001 M
CCC(C)COc1cc(C2CNC(=O)C2)ccc1OC (centres undefined) | 200 | > 0.001 M |  |  | 
CCCCOc1cc(CC2CNC(=O)N2)ccc1OC (centres undefined) [RO-201724] | 380 | 940 µM |  |  | 
COc1ccc(C2CNC(=O)C2)cc1OCCCC(=O)O (centres undefined) | > 1000 | > 0.001 M | 400 µM |  | 
CCCCOc1ccc(C2CNC(=O)C2)cc1 (centres undefined) |  |  |  | > 0.001 | IC50 [7]: > 1000 µM; IC50 [9]: > 0.001 M
C#CCOc1cc(C2CNC(=O)C2)ccc1OC (centres undefined) | > 1000 | > 0.001 M |  |  | 
COc1ccc(C2CNC(=O)C2)cc1OCC(C)C (centres undefined) | > 1000 | > 0.001 M | 18 µM |  | 
CCCCOc1cc(C2CNC(=O)C2)ccc1OC (centres undefined) | > 1000 | > 0.001 M | 13 µM |  | 
COc1ccc(C2CNC(=O)C2)cc1OCCCC(=O)N(C)C1CCCCC1 (centres undefined) | > 1000 | > 0.001 M | 34 µM |  | 
O=C1CC(c2ccccc2)CN1 (centres undefined) |  | > 0.001 M |  |  | IC50 [10]: > 1000 µM
COc1cc2c(cc1OC)-c1c/c(=N\c3c(C)cc(C)cc3C)n(C)c(=O)n1CC2 [TREQUINSIN] |  |  |  |  | IC50 [10]: 5 µM; IC50 [11]: 13 µM
CCCCOc1cccc(C2CNC(=O)C2)c1 (centres undefined) |  | > 0.001 M | > 0.001 M |  | IC50 [10]: > 1000 µM
CCCCOc1ccc(C2CNC(=O)C2)cc1OC (centres undefined) | > 1000 | > 0.001 M | > 0.001 M |  | 
COc1ccc(C2CCNC2)cc1OC.O=C(O)C(=O)O (centres undefined) |  |  |  | > 0.001 | IC50 [7]: > 1000 µM; IC50 [9]: > 0.001 M
COc1ccc(C2CC(=O)N(c3ccccc3)C2)cc1OC (centres undefined) |  |  |  |  | IC50 [11]: 230 µM; IC50 [2]: > 1000 µM
COc1ccc(C2CNC(=O)C2)cc1OC1CCCC1 (centres undefined) [ROLIPRAM] |  | 2700 µM |  |  | 
CCCCNC(=O)CCCOc1cc(C2CNC(=O)C2)ccc1OC (centres undefined) | > 1000 | > 0.001 M | 16 µM |  | 
CCOC(=O)CCCOc1cc(C2CNC(=O)C2)ccc1OC (centres undefined) | > 1000 | > 0.001 M | 30 µM |  | 
C=C(C)COc1cc(C2CNC(=O)C2)ccc1OC (centres undefined) | > 1000 | > 0.001 M | 24 µM |  | 
CCCCOc1cc(C2CN=C(S)C2)ccc1OC (centres undefined) |  |  |  | > 0.001 | IC50 [1]: 500 µM; IC50 [10]: 195 µM

The next lines start with results.

IC50 [4] [µM] | IC50 [5] | IC50 [6] | IC50 [8] [M] | Structure (SMILES) | also measured
> 1000 | > 0.001 M | 22 µM |  | COc1ccc(C2CNC(=O)C2C)cc1OC (centres undefined) | 
 |  |  | > 0.001 | COc1cc2c(cc1OC)[C@H]1CC(=O)NC1C2 (some centres undefined) | IC50 [1]: 800 µM; IC50 [7]: > 1000 µM
 |  |  | > 0.001 | COc1ccc(C2CC(=O)N(Cc3ccccc3)C2)cc1OC (centres undefined) | IC50 [7]: > 1000 µM
> 1000 | > 0.001 M |  |  | COc1ccc(C2CNC(=O)C2)cc1OC (centres undefined) | 
 |  |  | > 0.001 | COc1ccc(C2CC(=O)N(C(C)=O)C2)cc1OC (centres undefined) | IC50 [1]: 25 µM; IC50 [10]: > 1000 µM
 |  |  | > 0.001 | COc1ccc(C2CC(=O)N(C)C2)cc1OC (centres undefined) | IC50 [7]: > 1000 µM
 |  |  | > 0.001 | COc1cc2c(cc1OC)[C@@H]1CNC(=O)[C@@H]1CC2 | IC50 [1]: 220 µM; IC50 [7]: > 1000 µM
 |  |  | > 0.001 | COc1ccc(C2CNC(=O)C2C(=O)O)cc1OC (centres undefined) | IC50 [7]: > 1000 µM
 |  |  | > 0.001 | CCOC(=O)C1C(=O)NCC1c1ccc(OC)c(OC)c1 (centres undefined) | IC50 [1]: 21 µM; IC50 [7]: > 1000 µM

Reference: ChEMBL document CHEMBL1124643 (J Med Chem, 1989)
